Screening results as filed in PubChem.
EBNA-1 inh: blocks EBNA-1 binding to DNA; EBNA-1 DNA binding, fluorescence polarization; inhibition, % at 14.8 µM; 300,000 tested, 0.34% active; AID 1950; in the data active means inhibition above about 28%
core dimer inh: HCV core protein dimerization inhibition; inhibition, % at 5 µM; 300,000 tested, 0.33% active; TR-FRET GST/Flag-core106 dimerization, 1536-well;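 active means inhibition above the mean of all tested compounds plus 3 SD, set per screening campaign, cut at about 45% in these data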
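System: GST/Flag-tagged HCV core106 proteins. Incubation: compound-protein-antibody incubation 4 h at 22.5 °C. Technique: HTRF with 340 nm excitation, 617/671 nm emission. Medium: KF-containing HEPES buffer, pH 7.45, DTT, CHAPS, BSA. Read-out: inhibition (%) from 671 over 617 nm ratio. Also added: Eu(K)-anti-GST 90 ng/mL plus XL665-anti-Flag 1 µg/mL.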
ZTA DNA inh: blocks Epstein-Barr virus ZTA, an EBNA-1 counter-screen | P03206 | ZTA-DNA binding, fluorescence polarization | inhibition, % at 11 µM | 320,000 tested, 0.15% active | AID 2234; in the data active means inhibition above about 33%
Target sequence (P03206 whole entry, looked up): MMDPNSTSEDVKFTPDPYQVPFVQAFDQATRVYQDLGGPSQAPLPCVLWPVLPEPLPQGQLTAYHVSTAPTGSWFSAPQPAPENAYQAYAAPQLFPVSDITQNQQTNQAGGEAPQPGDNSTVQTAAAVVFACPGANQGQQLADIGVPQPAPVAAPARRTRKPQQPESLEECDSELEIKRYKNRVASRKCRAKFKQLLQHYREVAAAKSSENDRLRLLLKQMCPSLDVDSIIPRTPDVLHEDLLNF
HCV NS3 hel inh: HCV NS3 helicase inhibition; inhibition, % at 10.9 µM; NS3 helicase DNA unwinding, Cy5 molecular beacon fluorescence; AID 1800; 290,000 tested, 0.56% active;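 active means inhibition above the mean of all tested compounds plus 3 SD, set per campaign, cut at about 35% in these data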;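 further: 0% = DMSO wells and 100% = thioflavine S control wells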
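Assay system: hepatitis C virus NS3 helicase domain fragment enzyme. Also added: annealed dual-labelled DNA beacon duplex, ATP-started. Timing: 1 h reaction at 25 °C, ATP-initiated. Technique: Cy5 fluorescence at 0 and 60 min, beacon hairpin quenching. Evaluation: % inhibition of unwinding. Replication: one well per compound.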
NS3 helicase cf: confirmation of Hepatitis C virus NS3 helicase inhibitors; shares compounds with HCV NS3 hel inh; NS3 helicase DNA unwinding, Cy5 molecular beacon fluorescence; inhibition, % at 10.9 µM; 1,600 tested, 31% active;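 active means inhibition above the mean of all tested compounds plus 3 SD, cutoff set per campaign, cut at about 36% in these data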
DNA FID counter: intercalator displacement, NS3 helicase counter-screen | shares compounds with HCV NS3 hel inh | DNA fluorescent intercalator displacement, fluorescence | inhibition, % at 7.9 µM | 1,600 tested, 4% active | AID 1945; in the data active means inhibition above about 37%;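 further: 0% = vehicle and 100% = reference compound; higher means more displacement of ethidium bromide from the DNA hairpin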
DNA FID DR: counter-screen for HCV NS3 helicase inhibitors: DNA intercalator displacement dose response; IC50, µM; fluorescent intercalator displacement from DNA, fluorescence; 120 tested, under 10 active; shares compounds with HCV NS3 hel inh; call rule not given here
Starred values were filed as active, the others as inactive; i = inactive; nt = no result given; + = active, no number. Only some compounds are listed: those with a hit (about 1.2% of all), similar ones and a draw of the others.

SMILES	EBNA-1 inh	core dimer inh	ZTA DNA inh	HCV NS3 hel inh	NS3 helicase cf	DNA FID counter	others
O=C(Nc1ccc(N2CCOCC2)c(Cl)c1)c1cccnc1Cl	10	8	6	-3	nt	nt
COC(=O)/C=c1/s/c(=C(/C#N)C(=O)N2CCOCC2)n(-c2ccccc2)c1=O	0	-5	10	5	nt	nt
CNc1ccc(Br)cc(C(=O)/C=C/c2cccc(OC)c2)c1=O	10	14	0	44*	54*	15	DNA FID DR=>79
CC(C)N(C(=O)CSc1nn2c(=O)c(C(C)(C)C)nnc2s1)c1ccccc1	-10	1	-6	5	nt	nt
Fc1nc(F)c(F)c(NCCCNc2c(F)c(F)nc(F)c2F)c1F	11	1	-4	52*	-8	16
O=C(COC(=O)c1cc(S(=O)(=O)N2CCc3ccccc3C2)ccc1Cl)NCc1ccco1	0	10	-14	0	nt	nt
CC(C)C1Nc2c(O)cc(Cl)c([N+](=O)[O-])c2C2C=CCC21 (stereo not drawn)	nt	nt	nt	37*	58*	11
CCOc1ccc(N(CC(=O)NCc2ccccc2Cl)S(=O)(=O)c2c(C)noc2C)cc1	-2	-6	9	40*	-7	-25
COCCOC(=O)c1[nH]c2c(c1C)C(=O)CC(c1ccco1)C2 (stereo not drawn)	-7	42	6	47*	-6	2
O=C(NC(C(=O)N/N=C/c1c2ccccc2cc2ccccc12)c1n[nH]c(=O)c2ccccc12)c1ccccc1 (stereo not drawn)	16	47*	15	-28	nt	nt
O=C(CCc1nc2ccccc2c(=O)[nH]1)Nc1cc(C(F)(F)F)ccc1N1CCCC1	nt	nt	-6	nt	nt	nt
COCCOC(=O)C1=C(C)NC(=O)NC1c1ccc(-c2cc(Cl)ccc2Cl)o1 (stereo not drawn)	3	6	0	43*	-20	-19
O=C(NCc1ccc(/C=c2\sc3n(c2=O)CCN=3)o1)C(=O)Nc1ccccc1	-15	59*	-6	0	nt	nt
CSC[C@@H]1NC(=S)N(c2ccc(C)cc2)C1=O	15	34	-13	36*	-12	17
COc1ccc(CNc2cccc3[nH]c(C(F)(F)F)nc23)cc1OC	3	2	4	42*	3	-13
COc1ccccc1C(=O)CC(=O)C(=O)Nc1cccc([N+](=O)[O-])c1C	-5	5	4	37*	-33	-17
COc1cccc(N2CCN(C(=O)C3CCC(=O)N(C4CCCCCC4)C3)CC2)c1 (stereo not drawn)	-9	-5	-3	0	nt	nt
Cn1cccc1Cc1nnc(SCC(=O)Nc2cccc(F)c2)n1CCc1ccccc1	5	3	10	42*	-6	-27
CC(C)c1nc(SCC(=O)c2c[nH]c3ccccc23)n[nH]1	9	3	-7	32	nt	nt
O=C(CSc1nnc(Nc2ccccc2F)s1)NC1CC1	nt	nt	-1	nt	nt	nt
Cc1cccc(C(=O)OCC(=O)NC(=O)NCc2ccccc2)c1	nt	nt	7	nt	nt	nt
O=c1[nH]c(/C=C/c2ccc([N+](=O)[O-])cc2)c([N+](=O)[O-])c(=O)[nH]1	nt	nt	nt	60*	-15	8
O=C(Nc1ccc(Cl)c(S(=O)(=O)N2CCOCC2)c1)[C@@H]1CCCN1C(=O)c1cccs1	nt	nt	-3	nt	nt	nt
CC(C)(C)c1ccc(C(=O)NNC(=O)CCC(=O)Nc2ccccc2)cc1	-3	3	-8	-6	nt	nt
CCc1cc2c(=O)n(Cc3ccco3)c(SCc3c(C)noc3C)nc2s1	7	11	-4	51*	48*	-30	DNA FID DR=>79
SMILES	EBNA-1 inh	core dimer inh	ZTA DNA inh	HCV NS3 hel inh	NS3 helicase cf	DNA FID counter	others
Clc1ccc(C2Nc3cccc4cccc(c34)N2)cc1Cl	-20	8	-18	59*	-22	25
CCOC(=O)c1sc(N2C(=O)C(O)=C(C(=O)c3ccco3)C2c2cccc([N+](=O)[O-])c2)nc1C (stereo not drawn)	15	17	4	105*	115*	24
O=S1(=O)NC2c3ccccc3CC2O1 (stereo not drawn)	0	10	5	40*	-13	1
Cc1c(NS(=O)(=O)c2cc(C(=O)NCc3ccco3)cc(Cl)c2Cl)c(=O)n(-c2ccccc2)n1C	4	3	-1	nt	nt	nt
COc1ccc(C2SCC(=O)N2c2nc3ccccc3s2)cc1 (stereo not drawn)	4	-3	4	-1	nt	nt
COC(=O)[C@@H](Cc1ccccc1)NC(=O)NCCc1ccc(OC)c(OC)c1	13	6	5	5	nt	nt
CCCC1=NN2C(=N)/C(=C\c3ccc(SCc4ccco4)o3)C(=O)N=C2S1	50*	71*	61*	25	nt	nt
Cc1cc(NC(=O)OC2CCCCC2)ccc1[N+](=O)[O-]	8	-7	-5	3	nt	nt
COc1cc(C(=O)NCCC(=O)NC(C)CCc2ccccc2)cc(OC)c1OC (stereo not drawn)	-2	0	-7	0	nt	nt
O=C(Nc1ccc2nc(-c3ccco3)c(-c3ccco3)nc2c1)NC1CC1	nt	nt	nt	47*	nt	nt
COc1ccc(-c2cc(Cl)cc3c(=O)c4ccccc4n(C)c23)cc1F	7	9	8	67*	-3	-10
COc1ccc(OC)c(/C=C/C(=O)OCC(=O)Nc2cccc(Oc3ccccc3)c2)c1	14	-1	10	-11	nt	nt
Nc1c(C(=O)NC2CCCC2)sc2nc(-c3cccs3)ccc12	-12	26	0	56*	-16	6
CCCN(CC(=O)Nc1ccccc1OC)C(=O)c1cc(-c2cccs2)nn1-c1ccccc1	8	12	-10	nt	nt	nt
CCCNC(=O)Cn1c(=O)/c(=C\c2ccc(-c3cccc([N+](=O)[O-])c3)o2)s/c1=C\C(=O)C(C)(C)C	-3	57*	-1	20	nt	nt
Cc1cc2nc3c(=O)n(CCc4ccccc4)c(=O)[nH]c3nc2cc1N	-4	-3	-1	38*	6	9
O=C(CCNC(=O)c1ccc(Cl)cc1)Nc1cccc(S(=O)(=O)N2CCCCC2)c1	nt	nt	-5	nt	nt	nt
N=C1/C(=C\c2ccc(-c3ccc(C(=O)O)cc3)o2)C(=O)N=C2SC=C(c3ccccc3)N12	nt	nt	nt	36*	73*	14
COc1cccc(C(=O)NNC(=O)c2ccc3ccccc3c2O)c1	-2	-12	-14	nt	nt	nt
O=C(c1ccc2nc(-c3ccco3)c(-c3ccco3)nc2c1)N1CCN(c2ccccc2)CC1	-17	25	5	41*	65*	-15	DNA FID DR=>79
COc1ccc(/C(C)=N/Nc2nc3ccccc3n3cnnc23)cc1OC	-4	5	6	-2	nt	nt
CCc1ccc2nc(NC(=O)Cn3cnc4ccccc4c3=O)sc2c1	7	17	14	-2	nt	nt
Cc1ccnc(NC(=O)c2cccc(NC(=O)CC3SC(N4CCCCC4)=NC3=O)c2)c1 (stereo not drawn)	nt	nt	-9	nt	nt	nt
